# Results taken from ChEMBL document CHEMBL1287747, “Highly active antimycobacterial derivatives of benzoxazine” (2010).
# Key:
# Type in all cases: functional
# [1] = system: Mycobacterium tuberculosis; assay: Antimycobacterial activity against Mycobacterium tuberculosis CNCTC My 331/88 after 14 days by microdilution method; conditions: CNCTC My 331/88, 336 h
# Procedure, shortened: (§1)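 Strains from the Czech National Collection of Type Cultures, tested by dilution micromethod in Šula semisynthetic medium. Incubated at 37 °C and read at 14 and 21 days. MIC is the lowest concentration inhibiting growth.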
# [2] = system: Mycobacterium tuberculosis; assay: Antimycobacterial activity against Mycobacterium tuberculosis CNCTC My 331/88 after 21 days by microdilution method; conditions: CNCTC My 331/88, 504 h; procedure, shortened: as §1
# Mycobacterium avium [3] = assay: Antimycobacterial activity against Mycobacterium avium CNCTC My 330/88 after 14 days by microdilution method; conditions: CNCTC My 330/88, 336 h; procedure, shortened: as §1
# Mycobacterium avium [4] = assay: Antimycobacterial activity against Mycobacterium avium CNCTC My 330/88 after 21 days by microdilution method; conditions: CNCTC My 330/88, 504 h; procedure, shortened: as §1
# Mycobacterium kansasii [5] = assay: Antimycobacterial activity against Mycobacterium kansasii CNCTC My 235/80 after 14 days by microdilution method; conditions: CNCTC My 235/80, 336 h; procedure, shortened: as §1
# Mycobacterium kansasii [6] = assay: Antimycobacterial activity against Mycobacterium kansasii CNCTC My 235/80 after 21 days by microdilution method; conditions: CNCTC My 235/80, 504 h; procedure, shortened: as §1
# Mycobacterium kansasii [7] = assay: Antimycobacterial activity against Mycobacterium kansasii 6509/96 after 14 days by microdilution method; conditions: 6509/96, 336 h
# Procedure, shortened: (§2)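 Clinical isolate that, unlike the standard strain, is not isoniazid-resistant. Tested by dilution micromethod in Šula semisynthetic medium, with compounds added in DMSO at final 1000 down to 0.25 µmol/L in twofold steps. Löwenstein-Jensen plate used as inoculum sterility and growth control. Incubated at 37 °C and read at 14 and 21 days. MIC is the lowest concentration inhibiting growth.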
# Mycobacterium kansasii [8] = assay: Antimycobacterial activity against Mycobacterium kansasii 6509/96 after 21 days by microdilution method; conditions: 6509/96, 504 h; procedure, shortened: as §2
SMILES,MIC [1],MIC [2],MIC (Mycobacterium avium [3]),MIC (Mycobacterium avium [4]),MIC (Mycobacterium kansasii [5]),MIC (Mycobacterium kansasii [6]),MIC (Mycobacterium kansasii [7]),MIC (Mycobacterium kansasii [8])
CC(C)c1ccc(-n2c(=S)oc3ccc(F)cc3c2=S)cc1,0.25 µM,0.5 µM,0.5 µM,1 µM,4 µM,8 µM,2 µM,4 µM
Cc1ccc(-n2c(=O)oc3ccc(Br)cc3c2=O)cc1,16 µM,16 µM,31 µM,31 µM,–,62 µM,–,–
Cc1ccc(-n2c(=O)oc3ccc(Br)cc3c2=S)cc1,0.5 µM,1 µM,32 µM,32 µM,2 µM,4 µM,2 µM,4 µM
Cc1ccc(-n2c(=S)oc3ccc(Br)cc3c2=S)cc1,0.5 µM,1 µM,15 µM,30 µM,4 µM,4 µM,4 µM,4 µM
CCC(C)c1ccc(-n2c(=S)oc3ccc(F)cc3c2=S)cc1 (centres undefined),0.25 µM,0.25 µM,0.5 µM,1 µM,2 µM,4 µM,2 µM,4 µM
CCc1ccc(-n2c(=O)oc3ccc(Br)cc3c2=O)cc1,8 µM,8 µM,32 µM,32 µM,8 µM,16 µM,16 µM,16 µM
CCc1ccc(-n2c(=O)oc3ccc(Cl)cc3c2=O)cc1,8 µM,16 µM,16 µM,32 µM,16 µM,16 µM,16 µM,16 µM
CCc1ccc(-n2c(=O)oc3cc(Cl)ccc3c2=O)cc1,8 µM,8 µM,8 µM,16 µM,16 µM,16 µM,16 µM,16 µM
CCC(C)c1ccc(-n2c(=S)oc3cc(C)ccc3c2=S)cc1 (centres undefined),0.25 µM,0.5 µM,0.25 µM,0.5 µM,2 µM,2 µM,0.5 µM,1 µM
CC(C)(C)c1ccc(-n2c(=S)oc3ccc(Cl)cc3c2=S)cc1,0.25 µM,0.5 µM,1 µM,2 µM,8 µM,8 µM,8 µM,8 µM
Cc1ccc2c(=S)n(-c3ccc(C(C)(C)C)cc3)c(=S)oc2c1,0.25 µM,0.5 µM,0.5 µM,1 µM,2 µM,2 µM,1 µM,2 µM
CC(C)c1ccc(-n2c(=O)oc3ccc(F)cc3c2=O)cc1,8 µM,8 µM,8 µM,16 µM,8 µM,8 µM,8 µM,16 µM
Cc1ccc2c(=O)n(-c3ccc(C(C)C)cc3)c(=O)oc2c1,–,–,–,–,–,–,32 µM,–
CCC(C)c1ccc(-n2c(=O)oc3ccc(F)cc3c2=O)cc1 (centres undefined),8 µM,8 µM,8 µM,8 µM,8 µM,8 µM,4 µM,8 µM
CCC(C)c1ccc(-n2c(=O)oc3cc(C)ccc3c2=O)cc1 (centres undefined),–,–,–,–,–,–,32 µM,–
CCCCc1ccc(-n2c(=O)oc3ccc(Cl)cc3c2=O)cc1,16 µM,16 µM,16 µM,16 µM,8 µM,8 µM,8 µM,16 µM
CC(C)(C)c1ccc(-n2c(=O)oc3ccc(Cl)cc3c2=O)cc1,8 µM,16 µM,16 µM,32 µM,8 µM,16 µM,8 µM,8 µM
CC(C)(C)c1ccc(-n2c(=O)oc3ccc(F)cc3c2=O)cc1,16 µM,16 µM,16 µM,16 µM,16 µM,16 µM,8 µM,16 µM
CCc1ccc(-n2c(=O)oc3ccc(Br)cc3c2=S)cc1,0.5 µM,0.5 µM,32 µM,32 µM,8 µM,16 µM,4 µM,8 µM

SMILES,MIC [1],MIC [2],MIC (Mycobacterium avium [3]),MIC (Mycobacterium avium [4]),MIC (Mycobacterium kansasii [5]),MIC (Mycobacterium kansasii [6]),MIC (Mycobacterium kansasii [7]),MIC (Mycobacterium kansasii [8])
CCc1ccc(-n2c(=O)oc3ccc(Cl)cc3c2=S)cc1,0.5 µM,0.5 µM,16 µM,16 µM,8 µM,8 µM,4 µM,4 µM
CCc1ccc(-n2c(=O)oc3cc(Cl)ccc3c2=S)cc1,0.5 µM,0.5 µM,8 µM,8 µM,8 µM,8 µM,8 µM,8 µM
CC(C)c1ccc(-n2c(=O)oc3ccc(Br)cc3c2=S)cc1,0.25 µM,0.5 µM,4 µM,8 µM,32 µM,62.5 µM,4 µM,8 µM
CC(C)c1ccc(-n2c(=O)oc3ccc(Cl)cc3c2=S)cc1,0.5 µM,1 µM,32 µM,125 µM,8 µM,16 µM,1 µM,2 µM
CC(C)c1ccc(-n2c(=O)oc3cc(Cl)ccc3c2=S)cc1,0.5 µM,1 µM,8 µM,8 µM,8 µM,8 µM,4 µM,8 µM
CC(C)c1ccc(-n2c(=O)oc3ccc(F)cc3c2=S)cc1,0.25 µM,0.5 µM,0.5 µM,1 µM,2 µM,4 µM,4 µM,4 µM
Cc1ccc2c(=S)n(-c3ccc(C(C)C)cc3)c(=O)oc2c1,0.25 µM,0.5 µM,0.5 µM,1 µM,2 µM,4 µM,1 µM,2 µM
CCC(C)c1ccc(-n2c(=O)oc3ccc(Br)cc3c2=S)cc1 (centres undefined),0.25 µM,0.5 µM,16 µM,32 µM,4 µM,8 µM,2 µM,4 µM
CCC(C)c1ccc(-n2c(=O)oc3ccc(Cl)cc3c2=S)cc1 (centres undefined),0.5 µM,1 µM,32 µM,32 µM,8 µM,8 µM,4 µM,8 µM
CCC(C)c1ccc(-n2c(=O)oc3ccc(F)cc3c2=S)cc1 (centres undefined),0.25 µM,0.5 µM,1 µM,1 µM,4 µM,4 µM,2 µM,4 µM
CCC(C)c1ccc(-n2c(=O)oc3cc(C)ccc3c2=S)cc1 (centres undefined),0.25 µM,0.5 µM,0.5 µM,0.5 µM,1 µM,2 µM,0.5 µM,1 µM
CC(C)(C)c1ccc(-n2c(=O)oc3ccc(Cl)cc3c2=S)cc1,0.25 µM,0.5 µM,1 µM,2 µM,8 µM,8 µM,4 µM,8 µM
CC(C)(C)c1ccc(-n2c(=O)oc3ccc(F)cc3c2=S)cc1,0.25 µM,0.5 µM,0.5 µM,1 µM,4 µM,8 µM,8 µM,8 µM
Cc1ccc2c(=S)n(-c3ccc(C(C)(C)C)cc3)c(=O)oc2c1,0.25 µM,0.5 µM,0.25 µM,0.5 µM,2 µM,2 µM,1 µM,1 µM
CCc1ccc(-n2c(=S)oc3ccc(Cl)cc3c2=S)cc1,0.5 µM,0.5 µM,8 µM,16 µM,8 µM,8 µM,4 µM,6 µM
CCc1ccc(-n2c(=S)oc3cc(Cl)ccc3c2=S)cc1,0.5 µM,0.5 µM,4 µM,8 µM,8 µM,16 µM,8 µM,16 µM
CC(C)c1ccc(-n2c(=S)oc3ccc(Br)cc3c2=S)cc1,0.5 µM,1 µM,8 µM,16 µM,32 µM,62.5 µM,4 µM,8 µM
CC(C)c1ccc(-n2c(=S)oc3ccc(Cl)cc3c2=S)cc1,0.5 µM,1 µM,32 µM,125 µM,8 µM,16 µM,1 µM,2 µM
